Most compounds without a hit are left out; they make up all but 4.6% or so of the library.
TAAR1 antagonist: human TAAR1 antagonism; Q96RJ0; CHO RD-HGA16 TAAR1, Fluo-8 calcium fluorescence, antagonist; inhibition, % at 3 µM; 360,000 compounds, 1.5% hits; AID 624466;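 active = inhibition above a per-plate cutoff, the mean inhibition of test compounds on that plate plus 3 SD, cut at about 49% in these data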
Target sequence (Q96RJ0 whole entry, looked up): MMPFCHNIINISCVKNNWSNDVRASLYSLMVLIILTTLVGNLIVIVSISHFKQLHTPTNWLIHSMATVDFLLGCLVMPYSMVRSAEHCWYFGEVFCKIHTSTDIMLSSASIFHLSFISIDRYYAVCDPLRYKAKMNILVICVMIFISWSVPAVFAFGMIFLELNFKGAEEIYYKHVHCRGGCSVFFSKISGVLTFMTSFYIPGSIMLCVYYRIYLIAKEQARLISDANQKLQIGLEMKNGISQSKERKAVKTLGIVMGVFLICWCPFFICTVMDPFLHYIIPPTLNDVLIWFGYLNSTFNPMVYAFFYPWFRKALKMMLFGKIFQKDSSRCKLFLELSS
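Test system – hTAAR1-expressing CHO RD-HGA16 cells, Gα16-coupled · Reagent – β-PEA at EC80 concentration, post-compound challenge · Compound dosing – 3 µM, single point · Timing – 140 s kinetic read after compound, 140 s after agonist · Detection – Fluo-8 intracellular calcium dye fluorescence, real-time kinetic reads · Control set – DMSO and EC80 PEA controls · Repeats – n of 1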
TAAR1 agonist: human TAAR1 agonism. CHO RD-HGA16 TAAR1, Fluo-8 calcium fluorescence; vehicle wells 0%, saturating PEA agonist 100%. activation, % at 3 µM. 360,000 compounds, 0.99% hits. AID 624467;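 active = activation above the mean activation of all test compounds in the run plus 3 SD, cut at about 38% in these data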
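System: CHO-derived RD-HGA16 cells with stable Gα16 and human TAAR1. Times: 17-24 h plating, Fluo-8 75 min 37 °C, 30 min RT. Measured by: calcium-sensitive Fluo-8 signal, excitation 470-495, emission 515-575 nm. Read-out basis: % activation relative to PEA EC100 response. Control set: DMSO and PEA EC100. Repeats: no replicates (n 1).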
OX1R antag-1: antagonists of human orexin 1 receptor (OX1R); OX1R-expressing cells, FRET antagonist read-out; inhibition, % at 6.6 µM; 330,000 compounds, 1.8% hits; in the data active = inhibition mostly above about 38%, no sharp cut-off; inactive = mostly below about 40%
Target sequence (O43613 whole entry, looked up): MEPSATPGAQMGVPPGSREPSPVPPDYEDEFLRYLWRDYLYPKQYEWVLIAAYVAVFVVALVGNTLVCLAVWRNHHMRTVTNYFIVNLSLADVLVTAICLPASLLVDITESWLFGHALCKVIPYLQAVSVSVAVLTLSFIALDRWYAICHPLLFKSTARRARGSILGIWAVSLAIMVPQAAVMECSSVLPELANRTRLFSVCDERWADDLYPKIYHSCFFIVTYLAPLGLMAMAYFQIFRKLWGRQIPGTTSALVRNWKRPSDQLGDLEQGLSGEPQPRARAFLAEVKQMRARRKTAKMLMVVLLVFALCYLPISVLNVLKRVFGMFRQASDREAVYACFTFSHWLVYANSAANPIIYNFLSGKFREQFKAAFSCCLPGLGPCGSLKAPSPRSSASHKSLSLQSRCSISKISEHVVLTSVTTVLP
CHO parental Ca: signal in parental CHO cells, OX1R antagonist counter-screen; inhibition, % at 5.6 µM; parental CHO-K1, ATP-induced calcium, Fluo-8 fluorescence; 330,000 compounds, 0.63% hits;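 active = inhibition above that plate's mean sample inhibition plus 3 SD, cut at about 26% in these data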
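Assay system – parental CHO cells · Reagent – ATP stimulus · Detection – intracellular calcium via Fluo-8 no-wash fluorescent dye · Evaluation – percent inhibition of ATP-evoked calcium rise, normalized to controls · Controls – ATP wells versus no-ATP DMSO wells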
GPR7 antagonist: antagonists of human GPR7 (neuropeptides B/W receptor 1) | 290,000 compounds, 1.1% hits | GPR7-expressing cells, fluorescence antagonist assay | P48145 | AID 1861 | inhibition, % at 4.4 µM; in the data active = inhibition above about 16%, passing the limit was not always enough;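 note: cells stimulated with the agonist NPW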
OX1R antag-2: human HCRTR1 antagonism; 330,000 compounds, 0.43% hits; CHO/OX1R cells, Fluo-8 calcium fluorescence, orexin A; inhibition, % at 5 µM; O43613;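 active = inhibition above its plate's threshold, mean inhibition of all tested compounds on the plate plus 3 SD, cut at about 37% in these data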
Each line names hits and unclear results; the compound was inactive in the other large screens.

CCN(C(=O)Cn1cnc2cc([N+](=O)[O-])ccc2c1=O)C1CCS(=O)(=O)C1 (centres undefined)	OX1R antag-1 62.6
COc1cccc(NC(=O)c2cc3cccc(OC)c3o/c2=N\O)c1	OX1R antag-1 93.1, OX1R antag-2 40.4 (no result: TAAR1 antagonist, TAAR1 agonist)
Cc1nnc(N/N=C/c2ccc(-c3ccccc3F)o2)n1N	OX1R antag-1 57
Cc1ccc(N=C(NOCc2ccc(Cl)cc2Cl)c2nonc2N)c(C)c1	TAAR1 antagonist 57
Cc1c(C(=O)NCCc2ccc3c(c2)OCCO3)oc2ccccc12	OX1R antag-1 38
C#CCOCCOCCOCCNc1nc(N2CCN(C(=O)[C@H](Cc3cc4ccccc4[nH]3)n3cc([C@@H](N)C(C)CC)nn3)CC2)nc(N2CCN(C(=O)[C@H](Cc3cc4ccccc4[nH]3)n3cc([C@@H](N)CC(C)C)nn3)CC2)n1 (some centres undefined)	none (no result: TAAR1 antagonist, TAAR1 agonist)
Nc1ccc(-c2c3ccc(=O)cc-3oc3cc(O)ccc23)c(C(=O)O)c1	OX1R antag-1 62.6, CHO parental Ca 57.6, OX1R antag-2 87.1 (no result: TAAR1 antagonist, TAAR1 agonist, GPR7 antagonist)
Cc1cc(NC(=O)c2cccc(Br)c2)no1	none (no result: GPR7 antagonist)
CCC(=O)Nc1ccc(NC(=S)NC(=O)c2oc3ccccc3c2C)cc1	none
Cc1ccc(C(c2nnnn2CC2CCCO2)N2CCN(c3cccc(C)c3C)CC2)cc1 (centres undefined)	none
COc1cc(/C=C2\SC(=O)NC2=O)ccc1OCC(=O)N1CCOCC1	OX1R antag-1 52 (no result: GPR7 antagonist)
COc1ccc(S(=O)(=O)c2nnn(-c3cccc(Cl)c3)c2N)cc1	TAAR1 agonist 46, GPR7 antagonist 20
CC(=O)Nc1ccccc1OCC(=O)c1cc(C)n(Cc2cccs2)c1C	CHO parental Ca 48, GPR7 antagonist 25, OX1R antag-2 55
O=C(O)c1ccccc1NC(=O)C1CCCO1 (centres undefined)	none
COc1ccc(OC)c(-c2csc(NC(=O)C3COc4ccccc4O3)n2)c1 (centres undefined)	none
CC1=CCC[C@H]2[C@H](C1)C(=O)C[C@@H](C)[C@]2(C)CC/C(=C/CO)CO	none (no result: GPR7 antagonist)
CC(=O)N(CN1C(=O)c2ccc([N+](=O)[O-])cc2C1=O)c1cccc(C(=O)O)c1	OX1R antag-1 52.2
Cc1csc(Sc2ccc([N+](=O)[O-])cc2C(=O)OCC(=O)NC2CCCC(C)C2C)n1 (centres undefined)	none
COc1ccc(/C=C2\Oc3cc(OCC(=O)N4CCC[C@H]4C(=O)O)ccc3C2=O)cc1OC	OX1R antag-1 51 (no result: TAAR1 antagonist, TAAR1 agonist)
COc1cccc(NC(=O)N(C)C[C@H]2OCc3cnnn3CCCC(=O)N([C@H](C)CO)C[C@@H]2C)c1	none (no result: OX1R antag-1, CHO parental Ca, GPR7 antagonist, OX1R antag-2)
CCC(=O)Nc1ccc(C(=O)Nc2ccc3c(c2)OCO3)cc1	none
COCCCNC(=O)CCn1c(=O)c2ccccc2n(CC(=O)NCCc2ccc(OC)c(OC)c2)c1=O	none
CCOC(=O)c1cc(C)sc1NC(=O)CN1CCN(C(=O)c2ccco2)CC1	TAAR1 agonist 42, CHO parental Ca 87, OX1R antag-2 53
O=C(NC(c1ccc(F)cc1)c1ccc2ccccc2n1)C1CCN(CCOc2ccc(Cl)cc2)CC1 (centres undefined)	none (no result: OX1R antag-1, CHO parental Ca, GPR7 antagonist, OX1R antag-2)
COc1ccc(O)c(C(=O)c2cc(C(=O)NCCc3ccccc3)c(=O)n(CCc3ccccc3)c2)c1	TAAR1 antagonist 51.3
CCC(=O)NC(C)c1cc(Cl)c2ccccc2c1O (centres undefined)	none (no result: GPR7 antagonist)
CCOc1[nH]n(-c2ccc(Cl)cc2)c(=O)c1C=Nc1ccc(C)cc1	none (no result: TAAR1 antagonist, TAAR1 agonist, OX1R antag-1, CHO parental Ca, OX1R antag-2)
O=C1NC(Cc2ccccc2)c2nc3ccc(F)cc3c(=O)n2-c2cc3ccccc3cc21 (centres undefined)	TAAR1 antagonist 48.9 (no result: OX1R antag-1, CHO parental Ca, GPR7 antagonist, OX1R antag-2)
CCCCCCCCCCCCCCCC[N+](C)(C)CC	TAAR1 antagonist 79 (no result: GPR7 antagonist)
COc1ccc(C(=O)NNC(=S)Nc2ccccc2)cc1	none
Cc1oc2c(c1C(=O)NCc1cccnc1)C(=O)c1ccccc1C2=O	OX1R antag-1 46 (no result: TAAR1 antagonist, TAAR1 agonist)
O=c1[nH]cnc2c1ncn2-c1ccc(Cl)cc1	none (no result: OX1R antag-1, CHO parental Ca, GPR7 antagonist, OX1R antag-2)
Cc1nc(NC(=O)/C=C/c2ccccc2)n[nH]1	none
COCC(=O)Nc1cc(Cl)ccc1C(F)(F)F	none (no result: TAAR1 antagonist, TAAR1 agonist)
CCN1/C(=C\c2ccc3cc(C)ccc3[n+]2CC)Sc2cc(C)c(C)cc21	none (no result: OX1R antag-1, CHO parental Ca, OX1R antag-2)
COCCN(CCOC)Cc1cc(=O)oc2cc(C)c(C)cc12	none (no result: OX1R antag-1, CHO parental Ca, GPR7 antagonist, OX1R antag-2)
Cc1onc(-c2ccccc2)c1C(=O)Oc1ccccc1	none
COc1ccc(C(=O)NNC(=O)c2cc3cccc(OC)c3oc2=O)cc1	OX1R antag-1 49.7
CCC(C(=O)OCC(=O)Nc1c(C)nn(-c2ccccc2)c1C)c1ccccc1 (centres undefined)	none (no result: GPR7 antagonist)
CCCCn1c(N)c(N(C)C(=O)C2CC(=O)N(Cc3ccco3)C2)c(=O)[nH]c1=O (centres undefined)	none (no result: GPR7 antagonist)
O/N=C(\c1ccc(Cl)cc1)c1cc2ccccc2o1	CHO parental Ca 33
O=C(CSc1nnc2ccc(-c3ccncc3)nn12)Nc1ccc(F)cc1	OX1R antag-1 61 (no result: GPR7 antagonist)
COc1ccc(C(=O)NCc2nnc(SCC(=O)N3CCc4ccccc43)o2)cc1OC	none
CC(=O)c1c(O)cc(O)c(C(C)=O)c1O	OX1R antag-1 72, CHO parental Ca 57 (no result: TAAR1 antagonist, TAAR1 agonist, GPR7 antagonist)
CCOC(=O)N1CCN(C(=O)C2CCN(C(=O)c3ccc([N+](=O)[O-])cc3)CC2)CC1	OX1R antag-1 55
FC(F)(F)c1nc(N2CCCC2)ncc1-c1nnnn1-c1ccccc1	CHO parental Ca 39.6
Cc1ccc(C)c(-c2cc(C(=O)NCc3cccs3)c3ccccc3n2)c1	TAAR1 antagonist 49.3
CC[C@]12c3[nH]c4cc(CCC(=O)N(C)C)ccc4c3CCN1C(=O)[C@@H](CC(=O)NCc1cccc(C(F)(F)F)c1)C[C@@H]2C(=O)N1CCN(C(=O)C2CC2)CC1	none (no result: GPR7 antagonist)
Cc1ccc(CC(=O)N2CCN(C(=O)c3ccco3)CC2)cc1	none
COc1ccc(OCC(=O)OC(C)CN2CCOCC2)cc1 (centres undefined)	GPR7 antagonist 18
COc1ccccc1/C=C/C(=O)OCc1nc2ccccc2c(=O)[nH]1	OX1R antag-1 46
NC(Cc1ccc(C(F)(F)F)cc1)c1csc(Nc2ncccn2)n1 (centres undefined)	none (no result: OX1R antag-1, CHO parental Ca, GPR7 antagonist, OX1R antag-2)
C=CCn1c(-c2ccc(S(=O)(=O)N3CCOCC3)cc2)csc1=Nc1ccccc1	CHO parental Ca 39
CCCn1c(N)c(N(CCOC)C(=O)c2ccc([N+](=O)[O-])cc2Cl)c(=O)[nH]c1=O	none
COc1ccccc1NC(=O)COC(=O)c1oc2ccccc2c1C	OX1R antag-1 51
C[C@H](CCC(=O)OCc1cn(CC(=O)c2ccc(O)cc2)nn1)C1CC[C@H]2[C@@H]3CC[C@@H]4C[C@H](O)CC[C@]4(C)[C@H]3C[C@H](O)[C@]12C (some centres undefined)	TAAR1 antagonist 53.5 (no result: OX1R antag-1, CHO parental Ca, GPR7 antagonist, OX1R antag-2)
O=C(N/N=C\c1cc([N+](=O)[O-])ccc1N1CCCC1)c1ccccn1	none
COc1ccc(N2CCN(C(c3cccc(OC)c3OC)c3nnnn3C3CCCC3)CC2)cc1 (centres undefined)	GPR7 antagonist 21
Cc1nnc(N/N=C\c2ccc(-c3ccccc3[N+](=O)[O-])o2)n1N	OX1R antag-1 56
COCc1cc(C)nc(N2CCCCC2)c1C#N	none
N#Cc1ccccc1Sc1ccccc1C(=O)Nc1ccc(Br)cc1	none

Compound activity deposited in PubChem by The Scripps Research Institute Molecular Screening Center.
